# Source: PubChem BioAssay (several laboratories)
# SR-BI uptake up = activators of SR-BI mediated HDL lipid uptake | actives 0.096% (n = 320,000) | activation, % at 12.5 µM | CHO ldlA[mSR-BI] cells, DiI-HDL uptake fluorescence, 3 h; 100 = double the neutral-control signal;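 active = mean replicate activation of at least 60% and every replicate at or above 60%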;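 note: 0% = median plate neutral-control signal and 100% = twice that signal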
#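 Assay system: CHO ldlA[mSR-BI] cells, LDL receptor-null, SR-BI overexpressing; medium: Ham's F12 with 0.5% BSA, HEPES 25 mM, pH 7.4; also added: DiI-HDL 10 µg/mL; timing: 3 h uptake period with compound, 37 °C; signal: DiI fluorescence, bottom read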
# AHR act = human AHR activation | P35869 | AHR-responsive luciferase reporter cells, luminescence | activation, % at 5 µM | actives 2.5% (n = 320,000); in the data active = activation above about 47%;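 note: 0% = vehicle wells and 100% = reference agonist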
# GASC-1 inh = inhibitors of human GASC-1 (JMJD2C) demethylase; Q9H3R0; GST-JMJD2C(1-420) H3K9me3 demethylation, DELFIA europium; inhibition, % at 2.35 µM; actives 0.069% (n = 330,000);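 active = more than half of a compound's replicate wells show inhibition beyond 50%, single wells judged on their own value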;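 note: signal counts dimethyl H3K9 product captured on neutravidin plate; 0% = median of DMSO wells and 100% = 0.3 times that DMSO median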
# SR-BI HDL uptake = inhibitors of mouse SR-BI mediated HDL lipid uptake. actives 0.96% (n = 320,000). inhibition, % at 12.5 µM. ldlA[mSR-BI] CHO cells, DiI-HDL uptake fluorescence, 3 h;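 active = mean replicate inhibition of at least 70% and a set share of replicates each scoring 70 or more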;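 note: 0% = median of neutral control wells and 100% = median of positive control wells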
# GAA850 FXN act = frataxin GAA850 promoter activation; HEK293 lucGAA850 FXN promoter luciferase reporter, 24 h; percent of 10 µM SAHA response; activation, % at 6 µM; actives 0.56% (n = 360,000);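 active = activation above the average of all compounds screened plus 3 SD, cutoff fixed separately per campaign, cut at about 7.5% in these data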;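 note: 0% = DMSO wells and 100% = 10 µM SAHA wells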
# The depositor's hits bear a star; u = inconclusive; x = no result given. This is a sample that favours compounds with a hit; in the whole collection about 3.7% have one here.
SMILES,SR-BI uptake up,AHR act,GASC-1 inh,SR-BI HDL uptake,GAA850 FXN act
COc1ccc(CC(=O)NCC(=O)NCc2cc(=O)n(C)c(=O)n2C)cc1,-8,2,25,8,1
Cc1cnc(C(=O)OCC(=O)Nc2cc(S(=O)(=O)N3CCOCC3)ccc2Cl)cn1,4,-1,-1,-4,1
CCOC(=O)N1CCC(NC(=O)CN2C(=O)C(CC)Oc3ccc(C)cc32)CC1 (stereo not drawn),1,1,0,-1,-1
COc1cc(N/N=C(\C)c2ccc(O)c(C)c2)nc(-c2ccccc2)n1,-92,27,1,92*,3
COCc1cc(C)nc(OCC(=O)N/N=C/c2ccc(O)cc2)c1C#N,-8,7,-2,8,-2
COc1ccc(CN2CCNC(=O)C2CC(=O)N(C)Cc2ccon2)c(F)c1 (stereo not drawn),10,-2,-21,-10,0
Cc1cc(C(=O)Nc2ccc(OCc3ccccc3)cc2)c(C)o1,-27,3,-1,27,2
[O-]/[N+](=C/c1ccc(F)cc1)c1ccc(Cl)cc1,31,64*,2,-31,3
CC(C)(C)c1cc(C(=O)N/N=C/c2cc3c(cc2Br)OCO3)n[nH]1,-77,34,4,77*,2
CC(=O)[C@H]1[C@@H]2C(=O)N(c3cccc(Cl)c3)C(=O)[C@@H]2[C@H]2c3ccccc3C=CN21,3,39,1,-3,2
COc1ccccc1CC(=O)N(Cc1ccccc1)c1cccc(C)c1,0,26,u,0,2
Fc1cccc(-c2cc3nc4c(c(N5CCOCC5)n3n2)CCCC4)c1,-72,1,9,72*,6
CCOC(=O)c1oc2ccccc2c1NC(=O)c1cccc(OC)c1,-19,-3,u,19,2
COc1ccccc1NC(=O)/C(=C\c1cccs1)NC(=O)c1ccco1,-3,66*,-2,3,1
COc1ccc(-c2nc3ccc(C)cn3c2NCc2ccc3c(c2)OCO3)cc1,11,69*,-1,-11,5
Cc1c2ccccc2cc(Cc2ccccc2)[n+]1C,7,15,3,-7,1
Cc1ccc(C(=O)OCC(=O)NC2CCCC(C)C2C)cc1S(=O)(=O)N1CCCCC1 (stereo not drawn),-57,-2,3,57,1
O=C1c2ccccc2C(=O)N1CCCCN(C(=O)c1cc2ccccc2oc1=O)c1ccc(F)cc1F,16,22,4,-16,0
O=C(Nc1ccc(Cl)cc1)Nc1ccc2c(c1)OCO2,-7,59*,0,7,4
Cc1ccc(NC(=O)c2ccc(OCC3CCCO3)cc2)cc1Cl (stereo not drawn),x,x,x,x,0
CCN1C(=O)C(CC(=O)Nc2ccc(F)cc2)N(CCCN2CCN(c3ccc(F)cc3)CC2)C1=S (stereo not drawn),-57,2,1,57,-7
Cc1ccccc1NS(=O)(=O)c1cc(C(=O)Nc2cccc([N+](=O)[O-])c2)ccc1C,-72,20,1,72*,-2
COc1ccc(/C(C)=N/Nc2nc3ccccc3nc2C)cc1OC,-32,77*,7,32,4
Cc1ccc(-c2ccc(/C=C(\C#N)C(N)=S)n2C)cc1,x,79*,x,x,2
Cc1cccc2c1-c1sc(C(=O)Nc3cccc([N+](=O)[O-])c3C)cc1CO2,-73,32,32,73*,0
SMILES,SR-BI uptake up,AHR act,GASC-1 inh,SR-BI HDL uptake,GAA850 FXN act
COc1cc([N+](=O)[O-])ccc1NC(=O)Nc1ccc2c(c1)OCCO2,-97,-4,7,97*,1
CCC(C)c1ccccc1NC(=O)c1[nH]c(C)c(C(C)=O)c1C (stereo not drawn),x,29,7,x,4
O=C(NCc1nc2ccccc2[nH]1)C1=C[C@@H](c2ccccc2)C[C@@H](OCCCCO)O1,4,57*,2,-4,1
O=c1[nH]nc(Sc2ncnc3sccc23)n1CCc1ccccc1,-27,3,18,27,-13
COc1ccc(NS(=O)(=O)c2cccc(C(=O)N/N=C/c3cn(-c4ccccc4)nc3-c3ccccc3)c2)cc1,-96,-2,-9,96*,-2
C/C(=N\Nc1cc(C)nc(-c2ccccc2O)n1)c1ccccc1,-55,31,-25,55,4
COc1ccc([C@H]2C[C@H](O)[C@@H](n3cc(C4CC4)nn3)CN2C(=O)c2cccs2)cc1,x,x,x,x,1
Cc1c(C(=O)Nc2cccc([N+](=O)[O-])c2)csc1-c1ccccc1,-89,-11,17,89*,-4
Cn1c(C(=O)c2ccccc2[N+](=O)[O-])nc2ccccc21,-4,48*,-3,4,1
CS(=O)(=O)N(CC(=O)N1CCCC1)c1ccccc1Br,6,-1,1,-6,0
COc1ccc2c(=O)c(-c3nc(C)cs3)coc2c1,-24,21,9,24,3
O=C(NC1CC(=O)N(c2ccc(Cl)cc2)C1)N1CCN(C(=O)c2ccco2)CC1 (stereo not drawn),32,-1,-3,-32,0
CCOC(=O)c1cc(C(=O)Nc2sc3c(c2C#N)CCCC3)nn1C,-76,2,-5,76*,1
Cc1ccc([N+](=O)[O-])cc1NC(=O)c1ccc(C(C)(C)C)cc1,-42,71*,4,42,-2
Cc1cccc(C)c1NC(=O)c1c[nH]c2ccccc12,-3,55*,-33,3,1
COc1cccc(NC(=O)Nc2nc(-c3ccc(OC)c(OC)c3)cs2)c1,-77,-10,-17,77*,-14
O=C(Nc1nc2ccc(F)cc2s1)C1=COCCO1,-34,48*,-339,34,-5
Cc1oc(-c2ccc(Cl)cc2)cc1-c1nn2c(-c3ccoc3C)nnc2s1,16,52*,-10,-16,2
CC(C)(O)C(O)COc1c2ccoc2cc2oc(=O)ccc12 (stereo not drawn),12,3,-2,-12,2
C/C(=N\Nc1cccc2cccnc12)c1ccccc1O,-37,50*,-9,37,3
CCc1cc2c(=O)c(-c3nc(C)cs3)coc2cc1O,-44,60*,-1,44,4
NC(=O)CCCn1c(C(=O)c2cc(Cl)c(N)c(Cl)c2)c2ccc(C(F)(F)F)cc2[n+]1[O-],-4,55*,-3,4,0
O=C1Nc2ccc(Br)cc2/C1=N\N=C\C1=C(N2CCOCC2)C(=C/c2ccccc2)/CC1,-100,x,x,100*,0
COc1cccc(NC(=O)Nc2cccnc2)c1,11,50*,18,-11,-1
CCCc1c(C(=O)NNc2ccccc2OC)cnn1-c1ccccc1,17,-2,5,-17,0
Cn1ncc(Cl)c1C(=O)NCc1ccc(Cl)cc1,9,0,1,-9,1
O=C(Nc1ccccc1-c1ccccc1)c1cccc([N+](=O)[O-])c1,-51,56*,7,51,0
